These results are taken from ChEMBL document CHEMBL1159337, “Antitumor agents. 221.1 buceracidins A and B, two new flavanones from Bucida buceras” (J Nat Prod, 2003).

What is called IC50 is the concentration needed to halve the response being measured. Low readings indicate higher potency, high ones lower potency. Broadly, the inhibition is how much of the control response was suppressed. Higher therefore signals strong suppression.

Test [1] has as its system KB. As to the kind of experiment: Cytotoxicity against human KB cells after 3 days by SRB assay. The test is classed as functional, cell-based. Conditions: 72 h. An outline of the steps: (§1)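 Stock cultures were kept in RPMI-1640 with 25 mM HEPES, 0.25% sodium bicarbonate, 10% FBS and 100 µg/mL kanamycin. Freshly trypsinized cells were seeded at 1500-7500 per well with compounds diluted from DMSO stock and cultured 3 days. Cells were fixed with cold 50% TCA, stained with 0.4% SRB, and the solubilized dye was read at 562 nm. IC50 was the concentration giving a 50% absorbance reduction versus untreated cells.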
In general terms: Sulforhodamine B stains cellular protein and so reports cell mass.

The nature of test [2]: Cytotoxicity against human KBVIN cells after 3 days by SRB assay. It is filed as functional, cell-based. Conditions: 72 h. An outline of the steps:
as §1

The subject of test [3] is A549. The experiment in a line: Cytotoxicity against human A549 cells after 3 days by SRB assay. It is filed as functional, cell-based. Conditions: A549, 72 h. An outline of the steps: as §1
The test system of test [4] is 1A9. As to the kind of experiment: Cytotoxicity against human 1A9 cells after 3 days by SRB assay. It is filed as functional, cell-based. Conditions: 1A9, 72 h. An outline of the steps:
as §1

Test [5] has as its system HCT-8. The experiment in a line: Cytotoxicity against human HCT8 cells after 3 days by SRB assay. The test is classed as functional, cell-based. Conditions: HCT-8, 72 h. An outline of the steps: as §1
The subject of test [6] is MCF7. The experiment in a line: Cytotoxicity against human MCF7 cells after 3 days by SRB assay. The test is classed as functional, cell-based. Conditions: MCF7, 72 h. An outline of the steps: as §1
The subject of test [7] is PC-3. As to the kind of experiment: Cytotoxicity against human PC3 cells after 3 days by SRB assay. It is filed as functional, cell-based. Conditions: PC-3, 72 h. An outline of the steps: as §1
The nature of test [8]: Cytotoxicity against human U87MG cells after 3 days by SRB assay. The test is classed as functional, cell-based, U-87MG ATCC. Conditions: U-87 MG, 72 h. An outline of the steps:
as §1

Test [9] deals with SK-MEL-2. As to the kind of experiment: Cytotoxicity against human SK-MEL-2 cells after 3 days by SRB assay. Conditions: SK-MEL-2, 72 h. It is filed as functional, cell-based. An outline of the steps: as §1
For test [10], the system named is KB. The experiment in a line: Cytotoxicity against human KB cells at 10 ug/ml after 3 days by SRB assay. The test is classed as functional. Conditions: 72 h.

Structures are written as SMILES. In brackets after ≈: the same amount, converted by molar mass.

For the compound `CC(C)=CCc1c2c(c(O)c3c1O[C@H](c1ccccc1O)[C@@H](O)C3=O)C=CC(C)(C)O2`, the IC50 in test [1] was found to be 16.5 µg/mL (≈ 39.1 µM); in [2] it was 13.3 µg/mL (≈ 31.5 µM); in test [3], 13.5 µg/mL (≈ 32 µM); in [4] it was 15 µg/mL (≈ 35.5 µM); in test [5], 12.1 µg/mL (≈ 28.6 µM); in test [6] it was 12.8 µg/mL (≈ 30.3 µM). In addition, the half-inhibitory concentration (IC50) was found to be 15.4 µg/mL (≈ 36.5 µM) in [7], 14.8 µg/mL (≈ 35 µM) in test [8] and 14.8 µg/mL (≈ 35 µM) in test [9].

Take `CO[C@H]1C(=O)c2c(O)c3c(c(CC=C(C)C)c2O[C@@H]1c1ccccc1O)OC(C)(C)C=C3`: the half-inhibitory concentration (IC50) in test [1] is 6.5 µg/mL (≈ 14.9 µM); in test [2], 7 µg/mL (≈ 16 µM); in test [3], 7.6 µg/mL (≈ 17.4 µM); in test [4], 7.8 µg/mL (≈ 17.9 µM); in [5] it was 7.2 µg/mL (≈ 16.5 µM); in [6] it was 7 µg/mL (≈ 16 µM). The IC50 came out at 8.4 µg/mL (≈ 19.2 µM) in test [7], 8.6 µg/mL (≈ 19.7 µM) in test [8] and 7.8 µg/mL (≈ 17.9 µM) in [9].

As to `CO[C@H]1C(=O)c2c(cc3c(c2O)C=CC(C)(C)O3)O[C@@H]1c1ccccc1O` [BUCERACIDIN A], the half-inhibitory concentration (IC50) in [1] was greater than 10 µg/mL; in [2], 15 µg/mL (≈ 40.7 µM); in test [3], 14.1 µg/mL (≈ 38.3 µM); in test [4] it was 14.9 µg/mL (≈ 40.4 µM); in test [5], 15.5 µg/mL (≈ 42.1 µM); in test [6], 13.6 µg/mL (≈ 36.9 µM). For the same compound, the IC50 worked out at 16.3 µg/mL (≈ 44.2 µM) in test [7], 16.1 µg/mL (≈ 43.7 µM) in [8] and 15.6 µg/mL (≈ 42.3 µM) in test [9]. The compound further came in with an inhibition at 10 µg/mL in test [10] of 31%.

Regarding `CC1(C)C=Cc2c(cc3c(c2O)C(=O)C[C@@H](c2ccccc2O)O3)O1` [BUCERACIDIN B], the half-inhibitory concentration (IC50) was 9.5 µg/mL (≈ 28.1 µM) in [1]; 9.5 µg/mL (≈ 28.1 µM) in test [2]; 9.9 µg/mL (≈ 29.3 µM) in test [3]; 11.5 µg/mL (≈ 34 µM) in [4]; 12.8 µg/mL (≈ 37.8 µM) in [5]; 9.3 µg/mL (≈ 27.5 µM) in test [6]. Moreover, the values for the half-maximal inhibitory concentration (IC50) in [7], in test [8] and in test [9] were 13 µg/mL (≈ 38.4 µM), 14.2 µg/mL (≈ 42 µM) and 14 µg/mL (≈ 41.4 µM), respectively.

In the case of `CC(C)=CCc1c2c(c(O)c3c1O[C@H](c1ccccc1O)CC3=O)C=CC(C)(C)O2` [MINIMIFLORIN], the IC50 was determined as 7.3 µg/mL (≈ 18 µM) in test [1]; 7.7 µg/mL (≈ 18.9 µM) in test [2]; 8 µg/mL (≈ 19.7 µM) in test [3]; 7.6 µg/mL (≈ 18.7 µM) in [4]; 7.2 µg/mL (≈ 17.7 µM) in test [5]; 7.5 µg/mL (≈ 18.5 µM) in test [6]. For the same compound, the half-maximal inhibitory concentration (IC50) in [7] turned out to be 9.8 µg/mL (≈ 24.1 µM); in test [8], 11 µg/mL (≈ 27.1 µM); in [9], 9 µg/mL (≈ 22.1 µM).

Consider `CC(C)=CCc1c2c(c(O)c3c1O[C@H](c1ccccc1)[C@@H](O)C3=O)C=CC(C)(C)O2` [MUNDULINOL], for which the IC50 in test [1] is 8.5 µg/mL (≈ 20.9 µM); in test [2], 7.5 µg/mL (≈ 18.5 µM); in test [3], 7.5 µg/mL (≈ 18.5 µM); in test [4] it was 8.2 µg/mL (≈ 20.2 µM); in [5], 7 µg/mL (≈ 17.2 µM); in test [6] it was 7.5 µg/mL (≈ 18.5 µM). Besides, the IC50 in test [7] amounted to 9.3 µg/mL (≈ 22.9 µM); in test [8], 13 µg/mL (≈ 32 µM); in [9], 8.5 µg/mL (≈ 20.9 µM).
